Measured values from ChEMBL document CHEMBL3853320, “Discovery of Imidazoquinolines as a Novel Class of Potent, Selective, and in Vivo Efficacious Cancer Osaka Thyroid (COT) Kinase Inhibitors” (J Med Chem, 2016).
≈ marks a conversion by molar mass, not a printed value. Calls of active or inactive are those of the source. The calls are words filed in the database; no cut-off is given here.

Tests used:
[1] = Octanol-water partition coefficient, log P of the compound by shake-flask method; type: physicochemical
[2] = target: T1, Mitogen-activated protein kinase kinase kinase 8 (Homo sapiens, UniProt P41279); assay: Inhibition of human COT (66 to 395 residues) expressed in Sf21 cells using 5-Fluo-Ahx-AGAGSGQLIDSNleANSFVGTR-NH2 as substrate after 60 mins by caliper microfluidic mobility shift assay
[3] = Equilibrium solubility of the compound at pH 6.8 after 16 hrs by mass spectrometric analysis; type: physicochemical; conditions: buffer
[4] = Equilibrium solubility of the compound at pH 4 after 16 hrs by mass spectrometric analysis; type: physicochemical; conditions: buffer
[5] = Clearance in wild type Sprague-Dawley rat plasma at 1 mg/kg, iv; type: ADME, organism-based
In short: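 Male wild-type Sprague–Dawley rats were given 1 mg/kg intravenously. Clearance was derived from plasma.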

[6] = target: T1, Mitogen-activated protein kinase kinase kinase 8; assay: Inhibition of COT in LPS-stimulated human whole blood assessed as reduction in TNFalpha release incubated for 30 mins followed by stimulation with LPS for 3 hrs by HTRF assay; type: tissue-based
In short: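 Human whole blood was stimulated with LPS, and TNFα release was measured as IC50.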

[7] = Half life in wild type Sprague-Dawley rat liver microsomes at 5 uM preincubated for 3 mins followed by NADPH addition measured after 1 hr by HPLC/MS analysis; type: ADME
[8] = Drug metabolism in Sprague-Dawley rat liver S9 fraction assessed as 1-(2-(1-morpholinopropan-2-ylamino)benzo[d]thiazol-6-yl)-8-(pyridin-4-yl)-1H-imidazo[4,5-c][1,7]naphthyridin-4(5H)-one metabolite formation in absence of NADPH after 5 to 120 mins by LC/MS/MS analysis; type: ADME
In short: (§1)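 Rat or human liver S9 fractions were incubated without NADPH cofactor. Loss of parent and formation of the 4-oxo metabolite M1 were monitored.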

[9] = target: T1, Mitogen-activated protein kinase kinase kinase 8; assay: Inhibition of COT in LPS-stimulated human PBMC assessed as reduction in ERK1/2 phosphorylation incubated for 60 mins followed by LPS stimulation for 12 mins by flow cytometric analysis
In short: (§2)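 Primary human PBMCs were stimulated with LPS. Read-outs were pERK, TNFα release, or p65 phosphorylation, each reported as IC50.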

[10] = Metabolic stability in bile-duct cannulated Sprague-Dawley rat assessed as parent compound remaining in bile at 3 mg/kg, iv measured over 8 hrs post dose; type: ADME, organism-based; conditions: read-out: Stability
[11] = Drug excretion in bile-duct cannulated Sprague-Dawley rat liver at 3 mg/kg, iv measured 8 hrs post dose; type: ADME, organism-based; conditions: in vivo
[12] = Drug metabolism in human liver S9 fraction assessed as 1-(2-(1-morpholinopropan-2-ylamino)benzo[d]thiazol-6-yl)-8-(pyridin-4-yl)-1H-imidazo[4,5-c][1,7]naphthyridin-4(5H)-one metabolite formation in absence of NADPH after 5 to 120 mins by LC/MS/MS analysis; type: ADME; in short: as §1
[13] = Metabolic stability in bile-duct cannulated Sprague-Dawley rat assessed as parent compound remaining in blood at 3 mg/kg, iv measured 4 hrs post dose; type: ADME, organism-based; conditions: read-out: Stability
In short: (§3)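 Bile-duct cannulated rats dosed in vivo. Parent and metabolites in each matrix were expressed as relative peak areas of the drug-related components detected, at the stated sampling time or collection period post dose.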

[14] = Protein binding in human plasma at 5 uM after 4 hrs by rapid equilibrium dialysis method; type: ADME, cell-free; conditions: read-out: PPB (converted)
[15] = target: T1, Mitogen-activated protein kinase kinase kinase 8; assay: Inhibition of COT in LPS-stimulated human PBMC assessed as reduction in TNFalpha release incubated for 1 hr followed by stimulation with LPS for 4 hrs by HTRF assay; in short: as §2
[16] = Metabolic stability in Sprague-Dawley rat liver microsomes assessed as parent compound remaining at 5 uM after 1 hr in presence of NADPH by HPLC/MS analysis; type: ADME; conditions: read-out: Stability
[17] = Drug excretion in bile-duct cannulated Sprague-Dawley rat bile at 3 mg/kg, iv; type: ADME, organism-based; conditions: read-out: Drug excretion
[18] = Drug excretion in bile-duct cannulated Sprague-Dawley rat feces at 3 mg/kg, iv measured 8 hrs post dose; type: ADME, organism-based; conditions: read-out: Drug excretion
[19] = Drug excretion in bile-duct cannulated Sprague-Dawley rat urine at 3 mg/kg, iv; type: ADME, organism-based; conditions: read-out: Drug excretion
[20] = Metabolic stability in bile-duct cannulated Sprague-Dawley rat assessed as parent compound remaining in blood at 3 mg/kg, iv measured 1 hr post dose; type: ADME, organism-based; conditions: read-out: Stability
[21] = Drug excretion in bile-duct cannulated Sprague-Dawley rat kidney at 3 mg/kg, iv measured 8 hrs post dose; type: ADME, organism-based; conditions: in vivo
[22] = Metabolic stability in bile-duct cannulated Sprague-Dawley rat assessed as parent compound remaining in feces at 3 mg/kg, iv measured over 8 hrs post dose; type: ADME, organism-based; conditions: read-out: Stability; in short: as §3
[23] = Metabolic stability in bile-duct cannulated Sprague-Dawley rat assessed as parent compound remaining in urine at 3 mg/kg, iv measured over 8 hrs post dose; type: ADME, organism-based; conditions: read-out: Stability; in short: as §3
Canis familiaris = assay: Antiinflammatory activity in MSU-induced beagle dog acute synovitis model assessed as prevention of inflammation-driven lameness at 0.2 mg/kg, po administered once a week 3 hrs post MSU injection measured after 6 hrs post last dose; type: functional, organism-based; conditions: Canis lupus familiaris
In short: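 Lameness was induced in dogs by uric acid injection into the joint. Treatment was vehicle, test article at 5 or 15 mg/kg, or meloxicam 0.2 mg/kg. Vertical peak force of the affected limb was measured on a force plate while trotting. The read-out was the time after treatment for that force to recover to 60% of the value measured before lameness.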

[24] = Inhibition of MEK/ERK signaling pathway in TNFalpha-stimulated human A431 cells transfected with COT siRNA assessed as reduction in ERK1/2 phosphorylation incubated for 60 mins followed by stimulation with TNFalpha for 10 mins by Western blot analysis; type: cell-based; conditions: A-431
[25] = target: MAP kinase-interacting serine/threonine-protein kinase 2 (Homo sapiens, UniProt Q9HBH9); assay: Inhibition of MKNK2 (unknown origin) after 60 mins in presence of ATP by caliper microfluidic mobility shift assay
[26] = target: Receptor-type tyrosine-protein kinase FLT3 (Homo sapiens, UniProt P36888, D835Y); assay: Inhibition of FLT3 (563 to 993 residues) D835Y mutant (unknown origin) after 60 mins in presence of ATP by caliper microfluidic mobility shift assay
[27] = Inhibition of MEK/ERK signaling pathway in EGF-stimulated human A431 cells transfected with COT siRNA assessed as reduction in ERK1/2 phosphorylation incubated for 60 mins followed by stimulation with EGF for 10 mins by Western blot analysis; type: cell-based; conditions: A-431
[28] = Inhibition of NFkappaB pathway in LPS-stimulated human PBMC assessed as reduction in p65 phosphorylation incubated for 60 mins followed by LPS stimulation for 12 mins by flow cytometric analysis analysis; in short: as §2

T1 sequence (P41279 whole entry, the tested form may be a part): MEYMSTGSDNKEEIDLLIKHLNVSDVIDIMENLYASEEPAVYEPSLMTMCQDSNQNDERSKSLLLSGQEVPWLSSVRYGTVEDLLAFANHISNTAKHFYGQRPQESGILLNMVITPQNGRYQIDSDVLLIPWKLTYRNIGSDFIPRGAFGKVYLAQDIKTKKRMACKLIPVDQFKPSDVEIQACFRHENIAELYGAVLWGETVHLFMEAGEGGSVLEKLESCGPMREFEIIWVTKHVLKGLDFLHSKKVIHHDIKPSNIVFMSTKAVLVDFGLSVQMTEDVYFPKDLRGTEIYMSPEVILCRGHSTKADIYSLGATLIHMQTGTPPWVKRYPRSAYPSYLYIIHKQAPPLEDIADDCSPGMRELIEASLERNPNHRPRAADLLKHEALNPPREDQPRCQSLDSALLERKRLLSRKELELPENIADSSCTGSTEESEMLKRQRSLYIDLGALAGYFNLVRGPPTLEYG
MAP kinase-interacting serine/threonine-protein kinase 2, sequence (Q9HBH9 whole entry, the tested form may be a part): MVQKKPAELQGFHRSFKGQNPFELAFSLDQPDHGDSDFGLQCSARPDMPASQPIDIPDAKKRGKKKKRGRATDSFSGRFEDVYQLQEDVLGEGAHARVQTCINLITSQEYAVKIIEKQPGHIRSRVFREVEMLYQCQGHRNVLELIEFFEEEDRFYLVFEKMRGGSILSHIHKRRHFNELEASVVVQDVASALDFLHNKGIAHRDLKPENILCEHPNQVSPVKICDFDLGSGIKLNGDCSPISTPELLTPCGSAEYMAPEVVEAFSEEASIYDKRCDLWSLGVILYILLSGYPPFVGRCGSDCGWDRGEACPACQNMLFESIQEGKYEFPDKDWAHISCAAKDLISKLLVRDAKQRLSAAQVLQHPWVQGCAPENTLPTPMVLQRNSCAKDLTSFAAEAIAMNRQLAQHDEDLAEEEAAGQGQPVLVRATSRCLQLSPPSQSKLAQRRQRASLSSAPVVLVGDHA

Row | logP [1] | IC50 [2] | solubility thermodynamic at 16 h [3] | solubility thermodynamic at 16 h [4] | IC50 [6] | IC50 [9] | fraction unbound at 4 h, 5 µM [14] | IC50 [15] | Compound | also measured
1 | 3.9 | 50 nM | – | – | – | – | – | – | N#CCc1ccc(-n2cnc3cnc4cnc(-c5ccsc5)cc4c32)cc1 | –
2 | – | 80 nM | < 4 µM | < 4 µM | – | – | – | – | Cc1nc2ccc(-n3cnc4cnc5cnc(-c6ccccc6)cc5c43)cc2s1 | –
3 | 3.3 | 9 nM | 60 µM (≈ 31.4 µg/mL) | > 1000 µM | 600 nM | 80 nM | 0.02 | 70 nM | CC(CN1CCOCC1)Nc1nc2ccc(-n3cnc4cnc5cnc(-c6ccncc6)cc5c43)cc2s1 (stereo unspecified) | clearance [5]: 297 mL/min/kg; half-life at 5 µM [7]: < 3 min; Drug metabolism [8]: Metabolite_Detected; dose excreted at 8 h [10]: 0%; Drug excretion [11]: 0.002 %ID; Drug metabolism [12]: Metabolite_Detected; remaining at 4 h [13]: 20%; remaining at 1 h, 5 µM [16]: 16%; dose excreted [17]: 0.13%; dose excreted at 8 h [18]: 0.33%; dose excreted [19]: 0.04%; remaining at 1 h [20]: 49%; Drug excretion [21]: 0.002 %ID; dose excreted at 8 h [22]: 37%; dose excreted at 8 h [23]: 2%
4 | – | 3500 nM | – | – | – | – | – | – | c1nc2ccc(-n3cnc4cnc5cnc(N6CCCCC6)cc5c43)cc2[nH]1 | –
5 | – | – | – | – | – | – | – | – | Cc1cnc(NC(=O)C2=C(O)c3ccccc3S(=O)(=O)N2C)s1 | Activity (Canis familiaris): Active
6 | 4.2 | 20 nM | < 4 µM | 6 µM (≈ 2.28 µg/mL) | 1780 nM | 540 nM | < 0.01 | 440 nM | c1cnc2ccc(-n3cnc4cnc5cnc(-c6ccsc6)cc5c43)cc2c1 | IC50 [24]: 61 nM; IC50 [25]: < 1400 nM; IC50 [26]: < 340 nM; IC50 [27]: > 10000 nM; IC50 [28]: > 25000 nM
7 | – | 160 nM | – | – | – | – | – | – | c1nc2ccc(-n3cnc4cnc5cnc(-c6cnsc6)cc5c43)cc2[nH]1 | –
8 | – | 200 nM | – | – | – | – | – | – | Cc1cccc(-c2cc3c(cn2)ncc2ncn(-c4ccc5nc[nH]c5c4)c23)c1 | –
9 | 3.2 | 4 nM | 135 µM (≈ 69.7 µg/mL) | > 1000 µM | 80 nM | 30 nM | – | 30 nM | C[C@H](CN1CCOCC1)Nc1ccc2cc(-n3cnc4cnc5cnc(-c6ccncc6)cc5c43)ccc2n1 | clearance [5]: 221 mL/min/kg
10 | – | 96 nM | < 4 µM | < 4 µM | – | – | – | – | c1ccc(-c2cc3c(cn2)ncc2ncn(-c4ccc5ncccc5c4)c23)cc1 | –
11 | 4.4 | 9 nM | 9 µM (≈ 4.69 µg/mL) | > 1000 µM | 1010 nM | 120 nM | < 0.01 | 130 nM | CC(CN1CCOCC1)Nc1nc2ccc(-n3cnc4cnc5cnc(-c6ccccc6)cc5c43)cc2s1 (stereo unspecified) | –
12 | 5.1 | 22 nM | 13 µM (≈ 6.86 µg/mL) | 261 µM (≈ 138 µg/mL) | > 10000 nM | 280 nM | < 0.01 | 290 nM | CC(CN1CCOCC1)Nc1nc2ccc(-n3cnc4cnc5cnc(-c6cccs6)cc5c43)cc2s1 (stereo unspecified) | clearance [5]: 40 mL/min/kg; half-life at 5 µM [7]: < 3 min; dose excreted at 8 h [10]: 4%; remaining at 4 h [13]: 68%; remaining at 1 h, 5 µM [16]: 66%; dose excreted [17]: 0.63%; dose excreted [19]: 0.63%; remaining at 1 h [20]: 86%; dose excreted at 8 h [23]: 1%
